Consider 32 compounds from ChEMBL document CHEMBL1124721, “Antioxidant-based inhibitors of leukotriene biosynthesis. The discovery of 6-[1-[2-(hydroxymethyl)phenyl]-1-propen-3-yl]-2,3-dihydro-5- benzofuranol, a potent topical antiinflammatory agent” (J Med Chem, 1990).

Data set [1] has as its system Mus musculus. In words: Tested for ability to inhibit the topical inflammatory response in the topical mouse ear(TME) model. Type of data set: functional. The gist of the method: (§1)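 Mice received 25 μL on the inner surface of one ear, with five mice per group. Compound was applied in acetone/pyridine/water 97:2:1 together with 200 μg/mL PMA as irritant. Controls received vehicle alone or vehicle with PMA. Solvent was evaporated at room temperature. After 4 h, 6-mm ear punches were weighed wet to measure edema. ED50 came from four-point titrations.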

Data set [2] is filed under the species Homo sapiens. The data set can be described thus: Inhibitory activity against production of leukotriene B4 in isolated human polymorphonuclear leukocytes. In kind it is functional. The gist of the method: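 Leukotriene biosynthesis in human polymorphonuclear leukocytes was started with calcium ionophore A23187, and LTB₄ was quantified by radioimmunoassay. Inhibition curves came from five-point titrations fitted with a four-parameter algorithm to give IC50. Compounds were generally tested at least in duplicate, with the IC50 reported as the mean of all determinations.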

Data set [3] in a line: Partition coefficient (logP). The note with it: octanol/water. Type of data set: physicochemical. The essentials: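 Octanol/water log P was estimated by calculation with commercial software, not measured experimentally.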
Data set [4] deals with Mus musculus. In words: Tested for its ability to inhibit the topical inflammatory response in the topical mouse ear(TME) model. Type of data set: functional. The gist of the method: as §1

On to `OCc1ccccc1NCc1c(O)ccc2c1CCCO2`, for which, in data set [1], the ED50 is 0.6 uM site-1. Besides, the IC50 (usually the point on the concentration scale where inhibition reaches its midpoint) in data set [2] was determined as 17 µM. Also, the logP (in general, the decadic logarithm of the partition coefficient of the neutral form, usually between octanol and water) in data set [3] amounted to 2.4.
Compound `OCc1ccccc1SCc1cc2c(cc1O)CCCO2` registered a concentration for half-maximal inhibition (IC50) in data set [2] of 1.4 µM. In data set [3], this compound returned a logP of 3.6.
`CC(=O)c1ccc(SCc2cc3c(cc2O)CCCO3)cc1` yielded an IC50 in data set [2] of 0.44 µM. The compound also showed a log partition coefficient (logP) in data set [3] of 4.2.
With `O=Cc1ccccc1/C=C/Cc1cc2c(cc1O)CCO2`, in data set [2], inhibition was half-maximal at 0.07 µM (IC50). The compound further registered a logP in data set [3] of 3.9.
For `COc1ccc(O)c(C/C=C/c2ccccc2)c1`, the ED50 in data set [1] amounted to 1.08 uM site-1. This compound returned an IC50 in data set [2] of 0.25 µM. The logP in data set [3] is 4.4.
Consider `OCc1ccccc1CCCc1cc2c(cc1O)CCO2`, for which, in data set [2], 0.19 µM corresponded to half-maximal inhibition (IC50). In data set [3], this compound registered a logP of 4.
On the same counts, the results for `COc1ccc(O)c(CNc2ccc(F)cc2F)c1` are 1.3 µM and 3.5.
On the same counts, the results for `Oc1cc2c(cc1CNc1ccccc1)OCC2` are 0.49 µM and 2.9.
On to `Oc1cc2ccoc2cc1CNc1ccccc1`, for which the ED50 in data set [1] turned out to be 0.97 uM site-1. The compound further came in with a half-maximal inhibitory concentration (IC50) in data set [2] of 11 µM. The logP in data set [3] came out at 3.3.
In data set [1], `CC(=O)c1ccc(/C=C/Cc2cc3c(cc2O)CCO3)cc1` returned an ED50 of 0.54 uM site-1. The half-maximal inhibitory concentration (IC50) in data set [2] turned out to be 0.06 µM. The lipophilicity (logP) in data set [3] is 4.
On to `COc1ccc(O)c(CSc2ccccc2)c1`, for which the IC50 in data set [2] was 0.59 µM. In data set [3], this compound registered a lipophilicity (logP) of 3.9.
On to `N#Cc1ccc(NCc2cc3c(cc2O)CCCO3)cc1`, for which, in data set [1], the ED50 stood at 1.61 uM site-1. In addition, the IC50 in data set [2] was determined as 1.6 µM. The log partition coefficient (logP) in data set [3] was 3.6.
In data set [2], `COc1ccc(O)c(CNc2ccccc2)c1` displayed a half-inhibitory concentration (IC50) of 4.7 µM. In data set [4], this compound yielded an ED50 of 0.61 uM site-1. In addition, the logP in data set [3] came out at 2.8.
Compound `N#Cc1cc(NCc2cc3c(cc2O)CCO3)cs1` had an IC50 in data set [2] of 0.44 µM. This compound showed a logP in data set [3] of 2.8.
On to `OCc1ccccc1/C=C/Cc1cc2c(cc1O)CCO2`, for which, in data set [1], the ED50 is 0.74 uM site-1. This compound also showed an IC50 in data set [2] of 0.13 µM. In data set [3], this compound came in with a log partition coefficient (logP) of 3.5.
In data set [2], `Oc1ccc2c(c1CNc1ccc(F)cc1F)CCCO2` gave a 50% inhibitory concentration (IC50) of 1.4 µM. In addition, in data set [3], the logP was 4.2.
In data set [1], `CC(=O)c1ccc(NCc2cc3c(cc2O)CCO3)cc1` returned an ED50 of 0.35 uM site-1. In data set [2], this compound registered an IC50 of 1.2 µM. Besides, the lipophilicity (logP) in data set [3] was 2.9.
In the case of `OCc1ccccc1NCc1cc2c(cc1O)CCO2`, the half-inhibitory concentration (IC50) in data set [2] is 11 µM. Also, the logP in data set [3] was 1.9.
On the same counts, the results for `Oc1cc2c(cc1CNc1ccc(F)cc1F)OCC2` are 0.66 µM and 3.6.
Taken in the same sequence, the figures for `CCOC(=O)c1ccc(NCc2cc3c(cc2O)CCCO3)cc1` were 0.6 µM and 4.6.
Regarding `CC(=O)c1ccc(NCc2cc3c(cc2O)CCCO3)cc1`, the ED50 in data set [1] stood at 0.35 uM site-1. Moreover, 4.1 µM corresponded to half-maximal inhibition in data set [2] (IC50). Further, the lipophilicity (logP) in data set [3] was 3.5.
`Oc1cc2c(cc1CNc1ccc(F)cc1F)OCCC2` had a concentration for half-maximal inhibition (IC50) in data set [2] of 1.3 µM. In addition, the log partition coefficient (logP) in data set [3] worked out at 4.2.
In turn, `COc1ccc(O)c(COc2ccccc2)c1` gave an IC50 in data set [2] of 1.4 µM. In addition, the logP in data set [3] was determined as 3.3.
On the same counts, the results for `COc1ccc(O)c(CNc2ccc(C#N)s2)c1` are 2.6 µM and 2.7.
`COc1ccc(O)c(CCc2ccccc2)c1`: the half-inhibitory concentration (IC50) in data set [2] was determined as 0.12 µM. This compound also had a logP in data set [3] of 4.3.
In data set [2], `N#Cc1ccc(NCc2cc3c(cc2O)CCO3)s1` returned an IC50 of 0.99 µM. Also, in data set [3], the log partition coefficient (logP) came to 2.8.
The compound `OCc1ccccc1NCc1cc2c(cc1O)CCCO2` came in with an ED50 in data set [1] of 0.49 uM site-1. The half-maximal inhibitory concentration (IC50) in data set [2] is 21 µM. Further, the lipophilicity (logP) in data set [3] was found to be 2.4.
Compound `CC(=O)c1ccc(NCc2c(O)ccc3c2CCCO3)cc1` came in with an IC50 in data set [2] of 11 µM. Also, the logP in data set [3] was 3.5.
Turning to `COc1ccc(O)c(CSc2ccccc2CO)c1`, in data set [1], the ED50 worked out at 0.87 uM site-1. Also, in data set [2], the 50% inhibitory concentration (IC50) turned out to be 8.7 µM. The same compound registered a logP in data set [3] of 2.9.
`OCc1ccccc1NCc1cc2occc2cc1O` had an ED50 in data set [1] of 0.44 uM site-1. Also, in data set [2], the IC50 stood at 42 µM. Also, the logP in data set [3] was determined as 2.2.
Taken in the same sequence, the figures for `Oc1cc2c(cc1CNc1ccccc1)OCCC2` were 0.67 uM site-1, 1.7 µM and 3.5.
Compound `COc1ccc2c(c1)c(CC(=O)O)c(C)n2C(=O)c1ccc(Cl)cc1` [INDOMETHACIN] returned an ED50 in data set [1] of 0.64 uM site-1.
